Screens as filed in PubChem.
This is a sample that favours compounds with a hit; in the whole collection about 1.4% have one here.
N-glyco inh – N-linked glycosylation inhibition; reporter increase, % at 12.5 µM; D54 ERlucT glycosylation luciferase reporter, 24 h; percent of 100 nM tunicamycin response; actives 0.23% (n = 360,000);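 active means mean luciferase reporter signal, scaled so untreated is 0 and the glycosylation-blocking control 100, at or above a set limit in every replicate; inconclusive means mean reaches the limit but not every replicate does; inactive means mean below the limit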;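 further: luciferase carries N-glycosylation sites so blocking glycosylation raises the light; 0% = median of neutral control wells and 100% = median of 100 nM tunicamycin wells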
CAL PDZ FP-1 – CAL PDZ (human) peptide binding inhibition; Q9HD26; purified CAL PDZ, TMR-peptide fluorescence polarization, 1 h; inhibition, % at 24.9 µM; actives 0.92% (n = 300,000);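 active means mean inhibition of at least 30% with at least half of replicates also reaching 30%; inconclusive means no clear call, values can overlap the other calls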;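 further: 0% = DMSO neutral control and 100% = excess unlabeled competitor peptide PRC23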
CAL PDZ FP-2 – human CAL PDZ-peptide interaction inhibition | actives 0.02% (n = 330,000) | Q9HD26 | inhibition, % at 20 µM | purified CAL PDZ, TMR-peptide fluorescence polarization, 1 h;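 active means highest replicate inhibition of at least 40%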;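 further: plate controls were DMSO neutral control wells for no effect and unlabeled competitor peptide control wells for full effect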
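Control set: unlabelled peptide and DMSO controls / Material: purified CerCALP PDZ construct / Timing: 1 h incubation at room temperature before polarization reading / Doses: 20 µM, one dose / Detection: fluorescence polarization (mP)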
PvdQ acylase – blocks Pseudomonas aeruginosa PvdQ acylase activity; purified PvdQ acylase, fluorescence plate reader; inhibition, % at 10 µM; actives 0.063% (n = 340,000); AID 488965; in the data active means inhibition above about 30%, passing the limit was not always enough; inconclusive means no clear call, values can overlap the other calls;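 further: 0% = vehicle neutral wells and 100% = reference inhibitor wells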
Vif imaging – inhibitors of HIV Vif; actives 0.35% (n = 340,000); inhibition, % at 7.49 µM; AID 602346; HEK293T cells, Vif self-association by quenched fluorescence, imaging, 24 h; in the data active means inhibition above about 50%, passing the limit was not always enough; inconclusive means no clear call, values can overlap the other calls; inactive means below about 31%
CDK5 p35 inh – inhibitors of human CDK5/p35 kinase; Q00535+Q15078; Recombinant CDK5/p35, ADP-Glo luminescence, 60 min; inhibition, % at 10 µM; actives 0.01% (n = 330,000); AID 488839;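 active means highest replicate inhibition of at least 50% and at least 75% of replicates reaching 50%; inconclusive means only one of the two criteria met; inactive means both criteria failed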;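 further: plate controls were DMSO neutral control for no effect and GW8510 at 10 µM for full effect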
Target sequence (Q00535 whole entry, looked up): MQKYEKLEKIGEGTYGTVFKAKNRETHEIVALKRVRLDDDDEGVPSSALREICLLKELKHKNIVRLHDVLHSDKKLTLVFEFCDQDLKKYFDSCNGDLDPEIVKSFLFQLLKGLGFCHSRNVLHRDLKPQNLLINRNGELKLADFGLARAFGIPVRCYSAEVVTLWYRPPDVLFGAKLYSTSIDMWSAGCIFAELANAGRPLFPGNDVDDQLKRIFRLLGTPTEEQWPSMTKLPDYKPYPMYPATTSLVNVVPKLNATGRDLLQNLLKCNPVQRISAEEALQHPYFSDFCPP
Target sequence (Q15078 whole entry, looked up): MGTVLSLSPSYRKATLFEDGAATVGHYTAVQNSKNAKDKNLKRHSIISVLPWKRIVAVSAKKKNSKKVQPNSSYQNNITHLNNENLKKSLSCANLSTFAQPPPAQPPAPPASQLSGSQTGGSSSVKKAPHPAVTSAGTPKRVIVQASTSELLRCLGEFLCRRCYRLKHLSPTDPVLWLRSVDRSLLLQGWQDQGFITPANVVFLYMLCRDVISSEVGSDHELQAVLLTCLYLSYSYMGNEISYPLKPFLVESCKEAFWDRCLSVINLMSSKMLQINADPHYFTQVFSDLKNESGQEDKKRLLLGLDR
Active calls of the source: *; i = inactive; ? = inconclusive; / = not tested or not shown.

SMILES | N-glyco inh | CAL PDZ FP-1 | CAL PDZ FP-2 | PvdQ acylase | Vif imaging | CDK5 p35 inh
CN(Cc1ccc(Br)cc1)C(=O)CCN1C(=O)c2cccc([N+](=O)[O-])c2C1=O | -1 | 71* | 1 | -11 | 15 | 2
O=c1[nH][nH]c(=O)c2c1[nH]c(=S)n2Cc1ccccc1 | 0 | 0 | 0 | 5 | 12 | -1
COn1c(-c2ccccc2)nc2ccc(Cl)cc21 | 1 | -2 | 0 | -4 | -4 | 2
COc1cc(-c2nc3cnccn3c2Nc2ccc(C)cc2)ccc1O | 26* | -4 | -1 | -3 | / | 3
Nc1nnc(SCC(=O)Nc2ccc(Cl)c(C(=O)O)c2)s1 | 2 | -2 | -1 | 3 | 4 | 1
COc1cc(/C=C(\CC(=O)O)c2nc3ccccc3s2)ccc1OCC(=O)Nc1ccccc1F | 1 | 133* | -4 | -8 | 3 | 1
Cc1ccccc1S(=O)(=O)/N=C(/Nc1c(C)n(C)n(-c2ccccc2)c1=O)c1ccccc1 | 1 | 40* | -1 | -18 | -4 | 1
COc1ccc(OCC(O)CN(C)C(=O)/C=C/c2cccc([N+](=O)[O-])c2)cc1 (stereo unspecified) | 0 | 86* | -2 | -9 | -1 | -3
O=[N+]([O-])c1ccc(-c2nc(Nc3cccc(O)c3)c3ccccc3n2)cc1 | 8 | 78* | / | -11 | -13 | 1
COC(=O)c1ccc(Nc2c([N+](=O)[O-])ccc3nonc23)cc1 | 3 | -3 | -1 | -8 | 25 | 1
C[C@@H]1C(=O)N(c2ccccc2)[C@@H]1c1ccncc1 | 0 | -2 | -1 | -17 | 1 | 1
Cc1ccc(Cn2ccc(NC(=O)c3cc(-c4ccccc4)on3)n2)cc1 | -1 | -7 | -3 | -17 | 2 | 2
CCOc1ncccc1C(=O)OCc1nnc(-c2ccccc2)o1 | 1 | / | 1 | 6 | -4 | 1
Cc1ccccc1NC(=O)Cn1c([N+](=O)[O-])cnc1C | 3 | / | -1 | -10 | -9 | -1
O=C(NC(=S)Nc1ccc(NC(=O)c2ccccc2)cc1)c1ccc(F)cc1 | -1 | -3 | -1 | -3 | 51* | 1
COc1cccc(CC(=O)OCC(=O)NNC(=O)c2ccc(Br)cc2)c1 | 1 | -1 | -2 | -14 | -5 | -1
CCCC(=O)N1CCC1(C)C(=O)NS(=O)(=O)c1cccc(C)c1 (stereo unspecified) | 2 | / | / | / | -10 | /
COc1ccc(NS(=O)(=O)c2cc(NC(=O)c3cnccn3)ccc2N2CCCC2)cc1 | 2 | -3 | -1 | 6 | 4 | 1
COc1ccccc1NC(=O)c1ccccc1S(=O)(=O)c1ccc([N+](=O)[O-])cc1 | 3 | 72* | 0 | -6 | -6 | 0
O=C(CN1CCCc2ccccc21)NC(=O)NC1CCCCC1 | -2 | 82* | -1 | -2 | 0 | 0
Cc1ccc(-c2nn3c(C)nnc3c3ccccc23)cc1S(=O)(=O)N(C)CCO | 27* | -8 | -2 | -14 | 17 | 2
O=C(Nc1ccc(F)c(Cl)c1)c1csc([C@H]2C[C@H](O)[C@@H](CO)O2)n1 | -2 | / | / | / | 54* | /
CCOC(=O)CC1c2nc3ccccc3cc2CN1C(=O)OCC (stereo unspecified) | 3 | / | / | / | 1 | /
CCOc1ccc2nc(SCC(=O)NCc3ccc(S(N)(=O)=O)cc3)[nH]c2c1 | 1 | -6 | -12 | 0 | -6 | 0
O=C(N/N=C/c1ccc(Cl)cc1)c1sccc1OCc1ccc(F)cc1 | 33* | -6 | -1 | 1 | 16 | 0
SMILES | N-glyco inh | CAL PDZ FP-1 | CAL PDZ FP-2 | PvdQ acylase | Vif imaging | CDK5 p35 inh
Cc1cnc(C(=O)N(c2ccc(N3CCOCC3)cc2)C2C(=O)Nc3ccccc3N=C2c2ccc(F)cc2)cn1 (stereo unspecified) | 2 | / | / | / | / | /
COc1ccc(C2(c3ccc(OC)cc3)NC(=O)N(CC(=O)Nc3ccc(C(N)=O)cc3)C2=O)cc1 | 0 | -5 | -1 | -5 | 12 | 0
CCOC(=O)/C(C#N)=C/c1ccc(OCC(=O)Nc2ccc(C)c(C)c2)c(OC)c1 | 1 | -2 | -2 | 2 | 11 | /
COc1ccccc1C(=O)NC(CCSC)C(=O)NC1CCCCCC1 (stereo unspecified) | -2 | / | -1 | -4 | -8 | 2
COc1ccc(-c2cc(C(=O)NCC(c3ccccc3)N(C)C)c3ccccc3n2)cc1OC (stereo unspecified) | 30* | -3 | -4 | -20 | 3 | 2
COc1ccc(-c2noc(-c3csc([C@@H]4O[C@H](CO)[C@H](O)[C@H](O)[C@H]4O)n3)n2)cc1OC | -1 | / | / | / | -4 | /
Cc1onc(-c2c(Cl)cccc2Cl)c1C(=O)N1CCN(c2ccccc2)CC1 | 5 | 2 | -3 | 2 | -2 | 1
COc1cc(-c2cc3nc(NCCc4ccc(S(N)(=O)=O)cc4)ccn3n2)cc(OC)c1OC | 13 | / | / | / | 1 | /
COC(=O)c1cc(-c2cccc(OC)c2)on1 | -2 | -5 | -4 | 47* | -5 | -3
COc1ccc(CCNC(=O)Cc2ccsc2)cc1 | 0 | 37* | -2 | -13 | -8 | -1
Cc1nnc(SC(C)C#N)n1-c1ccccc1 (stereo unspecified) | 1 | 76* | 0 | -13 | 3 | 0
COc1cc(NC(=O)c2ccco2)c(OC)cc1NC(=O)c1cc(OC)c(OC)c(OC)c1 | 3 | 97* | 0 | -12 | -2 | -1
COc1cccc(NC(=O)c2ccc3c(c2)OCO3)c1 | -11 | -2 | -1 | 7 | -3 | 5
N#Cc1ccc(-c2nc3ccc(Br)cn3c2Cc2ccccc2)cc1 | -1 | / | / | / | 22 | /
COC(=O)c1ccc(COc2ccccc2/C=C(\C#N)C(=O)Nc2c(C)cccc2C)cc1 | 37* | -1 | 1 | -19 | / | 2
COc1ccc(CCNC(=O)c2cccc(S(=O)(=O)N3CCc4ccccc4C3)c2)cc1 | -2 | 4 | 0 | 44* | 1 | -1
O=C(O)c1ccc(-c2nc(-c3cccc(C(F)(F)F)c3)cs2)cc1 | 5 | -2 | -3 | -5 | 59* | 0
O=C(CSc1nnc(CNC(=O)c2cccs2)o1)Nc1ccccc1C(F)(F)F | 1 | 103* | -1 | -13 | -2 | 0
COc1ccc(CNc2nc3nc(C)c(Cl)c(=O)n3[nH]2)cc1OC | 2 | -9 | 1 | -12 | 7 | 0
